High-throughput results deposited in PubChem by Broad Institute.
Most compounds without a hit are left out; they make up all but 2.9% or so of the library.
PGC1a acetyl inh = PGC1a acetylation modulation, inhibitor mode; AID 651687; U2OS PGC1a acetylation, AlphaScreen anti-acetyl-lysine; with virally co-expressed GCN5 acetyltransferase; inhibition, % at 15.6 µM; 350,000 tested, 0.17% active;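 active = every replicate shows inhibition of at least 40%; inconclusive = mean inhibition at least 40% but some replicate below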;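 note: 0% = neutral control wells and 100% = positive control wells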
DENV2 CPE rescue = DENV2-induced cell death inhibition | DENV2-infected cells, cytopathic effect rescue, plate reader | CPE inhibition, % at 9.99 µM | 350,000 tested, 1.7% active; in the data active = CPE inhibition above about 20%, passing the limit was not always enough; inconclusive = no clear call, values can overlap the other calls; tested in BHK-21 cells;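 note: 0% = median of neutral control wells and 100% = median of positive control wells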
Statin myotox sup = suppression of simvastatin myotoxicity; C2C12 myotubes + simvastatin, ATP luminescence, 48 h; scaled: DMSO 0, geranylgeraniol control 100; rescue of ATP level, % at 7.49 µM; 330,000 tested, 0.78% active;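 active = mean ATP rescue above about 67%, or every replicate alone reaching that limit, limit read from the data, passing the limit was not always enough; inconclusive = no clear call, values can overlap the other calls; inactive = mean under the limit and some replicate under it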;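 note: myotubes were challenged with 10 µM simvastatin during compound exposure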
SIRT5 block = sirtuin-5 (human) deacylase inhibition; 330,000 tested, 1.1% active; inhibition, % at 15 µM; Q9NXA8; AID 652115; Purified SirT5, succinyl-peptide AMC, trypsin-coupled fluorescence; in the data active = inhibition above about 15%; inconclusive = no clear call, values can overlap the other calls
Target sequence (Q9NXA8 whole entry, looked up): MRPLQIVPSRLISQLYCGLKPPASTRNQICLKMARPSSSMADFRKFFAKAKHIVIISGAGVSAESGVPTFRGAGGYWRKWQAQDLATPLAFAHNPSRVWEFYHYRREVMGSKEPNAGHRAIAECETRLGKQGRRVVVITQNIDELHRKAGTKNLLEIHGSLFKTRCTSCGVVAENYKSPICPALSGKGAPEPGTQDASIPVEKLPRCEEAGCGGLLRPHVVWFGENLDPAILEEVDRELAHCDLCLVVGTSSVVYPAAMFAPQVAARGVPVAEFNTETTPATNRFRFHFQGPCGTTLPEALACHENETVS
S100A4 MyoIIA = inhibitors of human S100A4 binding to myosin IIA peptide. 360,000 tested, 0.14% active. S100A4/TAMRA-MyoIIA peptide fluorescence polarization. inhibition, % at 10.7 µM;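 active = mean inhibition of at least 70% across replicates, with every replicate also reaching that level; inconclusive = mean inhibition reaches 70% but some replicates fall short; inactive = mean inhibition below 70%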
Target sequence (P26447 whole entry, looked up): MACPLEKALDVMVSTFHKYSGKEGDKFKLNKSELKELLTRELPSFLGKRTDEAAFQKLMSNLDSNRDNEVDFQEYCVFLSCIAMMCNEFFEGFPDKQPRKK
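Material: S100A4 monomer (human). Medium: Calcium-containing HEPES buffer, pH 7.2. Probe or stimulus: labelled myosin peptide probe, 5 nM. Compound dosing: one concentration per compound. Timing: polarization read 5 min after assay mix addition, stable 5–60 min. Benchmarks: DMSO as neutral control, TFP as positive control.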
* marks the source's active call; other numbers are inactive results; u = inconclusive; x = no result given; ! = not confirmed by another sample.

SMILES	PGC1a acetyl inh	DENV2 CPE rescue	Statin myotox sup	SIRT5 block	S100A4 MyoIIA
CN1C(=O)c2cc(NC(=O)c3ccc(F)c(F)c3)ccc2OC[C@H]2O[C@@H](CC(=O)Nc3ccc4c(c3)COC4)CC[C@@H]21	3	u	102*	-1	2
COc1cc2c(cc1OC)CN(C(=O)c1ccc(-c3ccccc3)cc1)CC2	1	-5	-18	0	0
CC(C)Cc1ccc(C(C)C(N)=Nc2ccc(O)cc2)cc1 (stereo unspecified)	-18	-3	-18	19*	-4
C[C@H]1CN([C@@H](C)CO)C(=O)c2cc(NC(=O)Cc3cn(C)c4ccccc34)ccc2O[C@@H]1CN(C)Cc1ccc(C(F)(F)F)cc1	1	14	83*	1	20
CC=Cc1ccc2n(c1=O)C[C@@H]1[C@@H](CO)[C@H](C(=O)NCc3ccccc3F)N(S(C)(=O)=O)[C@H]21 (mixture of isomers)	x	4	-19	-8	4
Cc1ccc(-n2cccc2C(=O)NS(=O)(=O)c2ccc(C)cc2)cc1	2	-4	-47	-2	-11
O=C(C[C@@H]1C=C[C@@H](NC(=O)C2CCOCC2)[C@@H](CO)O1)NCc1ccncc1	11	-8	-16	0	-8
O=C1CN(C(=O)COc2cccc(F)c2)c2ccccc2N1	x	16	x	18*	-4
COc1ccc([C@H]2/C=C\CN(C(=O)c3ccc(C)cc3)[C@@H](C)C(=O)N2Cc2ccc(F)cc2)cc1	-10	125*	-16	x	0
COc1ccc(S(=O)(=O)Nc2cccc3c2O[C@@H](CN(C)Cc2ccccc2)[C@@H](C)CN([C@@H](C)CO)C3=O)cc1	-7	13	-8	1	-10
C[C@@H]1CN([C@@H](C)CO)C(=O)c2ccccc2-c2ccccc2CO[C@@H]1CN(C)CC1CC1	4	3	11	-5	6
C[C@H](CO)N1C[C@H](C)[C@H](CN(C)Cc2ccc(Oc3ccccc3)cc2)Oc2ccc(NC(=O)CCC(F)(F)F)cc2C1=O	-6	u	x	15*	-7
O=C(C1CCCC1)N1C[C@@H]2N[C@H](C1)C2c1ccc(-c2cccc(F)c2)cc1 (stereo partly specified)	-17	47*!	x	-2	4
O=C(O)CSC1CC(=O)N(c2cccc(Cl)c2)C1=O (stereo unspecified)	-1	x	7	x	x
COc1ccc(N2CCN(C(c3cc4cc(C)ccc4[nH]c3=O)c3nnnn3Cc3ccccc3)CC2)cc1 (stereo unspecified)	-1	x	75*	x	x
Cc1noc(C)c1NC(=O)N(C)C[C@H]1OCCCC[C@H](C)Oc2ccc(NC(=O)Cc3ccccc3)cc2C(=O)N([C@@H](C)CO)C[C@@H]1C	10	9	x	1	-3
COc1cccc(S(=O)(=O)N(C)C[C@H]2Oc3cc(C4=CCCC4)ccc3S(=O)(=O)N([C@H](C)CO)C[C@@H]2C)c1	-23	38*	-48	3	-6
CN1c2ccc(Br)cc2[C@H]2[C@H](CCN2C(=O)Cc2cccnc2)[C@@H]1CO	-6	-1	8	6	32
CCOC(=O)C(=CNCC(=O)OC)C(=O)OCC	-13	x	107*	x	x
C[C@@H]1CN([C@H](C)CO)C(=O)c2cc(NC(=O)Cc3cn(C)c4ccccc34)ccc2O[C@H]1CN(C)S(=O)(=O)c1ccc(F)cc1	6	58*!	13	-2	-8
CC(C)(OC(=O)c1ccc(C(F)(F)F)cc1)c1cc2ccccc2c(=O)o1	2	-4	8	x	0
ONC(=Nc1ccccc1)C(=Nc1ccccc1)NO	-5	x	86*	x	x
COc1cccc(-c2ccc(C3[C@H]4CNC[C@@H]3N4C(=O)Nc3ccc4c(c3)OCO4)cc2)c1 (stereo partly specified)	-6	19	x	4	-17
CN1c2ccc(-c3ccccc3F)cc2[C@H]2[C@H](CCN2S(=O)(=O)c2ccccc2)[C@@H]1CO	-16	21*	-14	9	-4
C[C@@H](NC(=O)C[C@@H]1CC[C@H](NC(=O)c2cccnc2)[C@@H](CO)O1)c1ccccc1	8	u	2	-2	12
SMILES	PGC1a acetyl inh	DENV2 CPE rescue	Statin myotox sup	SIRT5 block	S100A4 MyoIIA
CC(C)(C)OC(=O)N1CCCC(C(=O)Nc2cccc(C(=O)NCCCCc3ccccc3)c2)C1 (stereo unspecified)	-22	-1	6	17*	0
C[C@H]1CN([C@@H](C)CO)C(=O)c2cccc(NC(=O)NC3CCCCC3)c2O[C@@H]1CN(C)C(=O)NC1CCCCC1	0	-5	-23	-6	0
C[C@@H]1CN([C@H](C)CO)S(=O)(=O)c2ccc(C#Cc3ccccc3)cc2O[C@@H]1CN(C)C(=O)C1CC1	10	2	-11	8	2
COc1cccc(CNC(=O)C[C@H]2CC[C@H]3[C@H](COc4ccc(NS(=O)(=O)c5ccccc5F)cc4C(=O)N3C)O2)c1	4	0	-12	20*	11
O=C(C[C@@H]1C=C[C@H](NC(=O)Nc2cccc(F)c2)[C@@H](CO)O1)NCC1CCCCC1	-10	u	-1	0	3
CCOC(=O)CS(=O)(=O)c1nc(-c2ccccc2)cc(C(F)(F)F)n1	58*	x	x	x	x
C/C(=N\NC(N)=O)c1ccc(-n2ccnc2)cc1	10	-1	-2	22*	3
C[C@H](CO)N1C[C@H](C)[C@@H](CN(C)Cc2ccc(Cl)c(Cl)c2)Oc2ccc(NC(=O)Cc3ccccc3)cc2CC1=O	-18	-5	86*	-1	8
CCOC(=O)c1c(C)sc2c1N(C(=O)CN(CC)CC)c1cc(Cl)ccc1S2	-21	x	115*	x	x
O=C(C[C@H]1C(=O)N(Cc2ccccc2)C[C@@H]1Cc1ccccc1)Nc1ccccc1	-3	-2	9	x	-12
Cc1ccc(-c2cnc3c(c2)C(=O)N([C@@H](C)CO)C[C@@H](C)[C@H](CN(C)Cc2ccccc2C(=O)O)O3)cc1	-11	-8	-2	-6	-2
C[C@@H]1CCCCO[C@@H](CN(C)S(C)(=O)=O)[C@H](C)CN([C@@H](C)CO)C(=O)c2cc(NC(=O)Nc3ccc(F)cc3)ccc2O1	5	-4	x	x	x
COc1ccc(CN(C)C[C@H]2Oc3ccc(NC(=O)Cn4cnnn4)cc3CC(=O)N([C@H](C)CO)C[C@H]2C)cc1	1	-4	15	-3	-3
C[C@H](CO)N1C[C@H](C)[C@@H](CN(C)CC2CC2)Oc2ccc(NC(=O)Nc3cccc4ccccc34)cc2CC1=O	-3	-1	29	10	-102
COc1c2c(nc3occc13)C(CC=C(C)C)(OC)C(O)CC2 (stereo unspecified)	-11	x	78*	x	15
